Test results: ChEMBL document CHEMBL4673212, “Investigation of synergistic antimicrobial effects of the drug combinations of meropenem and 1,2-benzisoselenazol-3(2H)-one derivatives on carbapenem-resistant Enterobacteriaceae producing NDM-1” (Eur J Med Chem, 2018)
In brackets after ≈: the same amount, converted by molar mass.

Assays:
Escherichia coli [1] = test: Synergistic antibacterial activity against Escherichia coli TG1 transformed with IncX3 plasmid expressing blaNDM-1 assessed as ratio of negative logarithm of fractional inhibitory concentration index to non-hydrogen atom in presence of meropenem incubated for overnight by CLSI protocol based assay; format: functional; settings: time 12 hrs
Method in brief: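 In E. coli TG1 carrying the IncX3 blaNDM-1 plasmid, the FIC index was taken from overnight CLSI-based MICs of compound, meropenem and their 1:1 mass mixture, read by eye. Synergistic efficiency = −ln(FIC index) divided by the number of non-hydrogen atoms. At least triplicate assays.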

[2] = Growth inhibition of Escherichia coli TG1 transformed with IncX3 plasmid expressing blaNDM-1 incubated for overnight by CLSI protocol based assay; settings: 12 h
Escherichia coli [3] = test: Potentiation of meropenem-induced antibacterial activity against Escherichia coli TG1 transformed with IncX3 plasmid expressing blaNDM-1 assessed as bacterial growth inhibition by measuring meropenem MIC incubated for overnight by CLSI protocol based assay; format: functional; settings: time 12 hrs
Escherichia coli [4] = test: Synergistic antibacterial activity against Escherichia coli TG1 transformed with IncX3 plasmid expressing blaNDM-1 assessed as fractional inhibitory concentration index in presence of meropenem incubated for overnight by CLSI protocol based assay; format: functional; settings: time 12 hrs
Method in brief: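 FIC index from MICs of compound alone, meropenem alone, and the 1:1 (mass) compound–meropenem combination, read by eye after overnight incubation in a CLSI-based assay. FIC index = MICcombo/MICcpd + MICcombo/MICMem. FIC index ≤0.5 counted as synergy. At least triplicate assays. Clinical NDM-1 isolates for 17-39; E. coli TG1 carrying the IncX3 blaNDM-1 plasmid for 15.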

[5] = Covalent inhibition of bacterial NDM-1; set-up: species or system Bacteria
[6] = Competitive inhibition of recombinant bacterial His6-tagged TEV protease site linked NDM-1 (32 to […] residues) expressed in Escherichia coli BL21 (DE3); set-up: species or system Bacteria
[7] = Inhibition of bacterial VIM-1; set-up: species or system Bacteria
[8] = Inhibition of recombinant bacterial NDM-1 by fluorogenic assay; set-up: species or system Bacteria

Row | Ki [5] [µM] | IC50 [6] [µM] | IC50 [8] [µM] | SMILES | Ratio (Escherichia coli [1]) | MIC [2] | MIC (Escherichia coli [3]) [µg/mL] | fractional inhibitory concentration index (FICI) (Escherichia coli [4]) | IC50 [7] [µM]
1 |  |  |  | O=C(O)c1cccc(-n2[se]c3ccccc3c2=O)c1 | 0.052 | 32 µg/mL (≈ 101 µM) | 8 | 0.375 | 
2 |  |  |  | O=c1c2ccccc2[se]n1Cc1ccccc1 | 0.058 | 32 µg/mL (≈ 111 µM) | 8 | 0.375 | 
3 |  |  |  | CCN(CC)CCn1[se]c2ccccc2c1=O | 0.041 | 64 µg/mL (≈ 215 µM) | 16 | 0.5 | 
4 |  |  |  | CCCC[n+]1ccn(CCCn2[se]c3ccccc3c2=O)c1 | 0.076 | >= 128 ug ml-1 | 8 | 0.188 | 
5 |  |  |  | O=c1c2ccccc2[se]n1CCNCc1ccccc1 | 0.084 | >= 128 ug ml-1 | 8 | 0.188 | 
6 |  |  |  | CC1CN(CCn2[se]c3ccccc3c2=O)CC(C)O1 (stereo not given) | 0.049 | >= 128 ug ml-1 | 16 | 0.375 | 
7 | 2300 |  |  | N[C@@H](C(=O)N[C@@H]1C(=O)N2C(C(=O)O)=C(Cl)CS[C@H]12)c1ccccc1 [CEFACLOR ANHYDROUS] |  |  |  |  | 
8 |  |  |  | O=c1c2ccccc2[se]n1-c1ccc(CO)cc1 | 0.054 | >= 128 ug ml-1 | 16 | 0.375 | 
9 |  |  |  | Cc1ccc(C(=O)NCCn2[se]c3ccccc3c2=O)cc1 | 0.076 | >= 128 ug ml-1 | 8 | 0.188 | 
10 |  |  |  | Cl.NCCn1[se]c2ccccc2c1=O | -0.005 | 4 µg/mL | 4 | 1.063 | 
11 |  |  |  | C#CCn1[se]c2ccccc2c1=O | 0.107 | 64 µg/mL (≈ 271 µM) | 8 | 0.25 | 
12 |  |  |  | O=C(NCCn1[se]c2ccccc2c1=O)OCc1ccccc1 | 0.043 | >= 128 ug ml-1 | 16 | 0.375 | 
13 |  |  |  | COc1cccc(C(=O)n2[se]c3ccccc3c2=O)c1 | 0.084 | >= 128 ug ml-1 | 8 | 0.188 | 
14 |  |  |  | CCN(CC)CCCC(C)n1[se]c2ccccc2c1=O (stereo not given) | 0.084 | >= 128 ug ml-1 | 8 | 0.188 | 
15 |  |  |  | COc1ccc(Cn2[se]c3ccccc3c2=O)cc1 | 0.088 | >= 128 ug ml-1 | 8 | 0.188 | 
16 |  |  |  | O=c1c2ccccc2[se]n1S(=O)(=O)c1ccc(Cl)cc1 | 0.049 | >= 128 ug ml-1 | 16 | 0.375 | 
17 |  |  |  | CC(C)(C)OC(=O)NCCCn1[se]c2ccccc2c1=O | 0.08 | >= 128 ug ml-1 | 8 | 0.188 | 
18 |  |  |  | O=c1c2ccccc2[se]n1CCN1CCOCC1 | 0.039 | 64 µg/mL (≈ 206 µM) | 16 | 0.5 | 
19 |  |  |  | CCN1CCC[C@@H]1Cn1[se]c2ccccc2c1=O | 0.039 | 64 µg/mL (≈ 207 µM) | 16 | 0.5 | 
20 |  |  |  | O=c1c2ccccc2[se]n1CCC1CCOCC1 | 0.084 | >= 128 ug ml-1 | 8 | 0.188 | 
21 |  |  |  | O=c1c2ccccc2[se]n1-c1ccc(Cl)cc1 | 0.139 | >= 128 ug ml-1 | 4 | 0.094 | 
22 |  |  |  | O=C1CC[Se]N1c1ccccc1 | 0.024 | >= 128 ug ml-1 | 32 | 0.75 | 
23 |  |  |  | COc1ccc(-n2[se]c3ccccc3c2=O)cc1 | 0.054 | >= 128 ug ml-1 | 16 | 0.375 | 
24 |  |  |  | O=c1c2ccccc2[se]n1CCO | 0.022 | 32 µg/mL (≈ 132 µM) | 16 | 0.75 | 
25 |  |  |  | O=C(O)c1ccc(-n2[se]c3ccccc3c2=O)cc1 | 0.109 | 64 µg/mL (≈ 201 µM) | 4 | 0.125 | 

Row | Ki [5] [µM] | IC50 [6] [µM] | IC50 [8] [µM] | SMILES | Ratio (Escherichia coli [1]) | MIC [2] | MIC (Escherichia coli [3]) [µg/mL] | fractional inhibitory concentration index (FICI) (Escherichia coli [4]) | IC50 [7] [µM]
26 |  |  |  | O=c1c2ccccc2[se]n1CCN1CCCCC1 | 0.054 | >= 128 ug ml-1 | 16 | 0.375 | 
27 |  |  |  | CC(C)c1ccc(-n2[se]c3ccccc3c2=O)cc1 | 0.052 | >= 128 ug ml-1 | 16 | 0.375 | 
28 |  |  |  | Cl.NCCCn1[se]c2ccccc2c1=O | 0.091 | 8 µg/mL | 2 | 0.281 | 
29 |  |  |  | O=C(NCCn1[se]c2ccccc2c1=O)c1cccs1 | 0.084 | >= 128 ug ml-1 | 8 | 0.188 | 
30 |  |  |  | O=C(O)Cn1[se]c2ccccc2c1=O | 0.091 | 8 µg/mL (≈ 31.2 µM) | 2 | 0.281 | 
31 |  |  |  | O=c1c2ccccc2[se]n1-c1ccncc1 | 0.018 | >= 128 ug ml-1 | 32 | 0.75 | 
32 |  | 0.7 |  | O=C(O)[C@H]1CCCCN1C(=O)C(CS)Cc1ccccc1 (mixture of isomers) |  |  |  |  | 
33 |  |  |  | O=c1c2ccccc2[se]n1C1CCCCC1 | 0.087 | 64 µg/mL (≈ 228 µM) | 8 | 0.25 | 
34 |  |  |  | O=C(O)[C@@H]1SC[C@H]2CS[C@H](CS)N21 |  |  |  |  | 23
35 |  |  |  | COc1ccc(-n2[se]c3ccccc3c2=O)cc1Cl | 0.015 | >= 128 ug ml-1 | 32 | 0.75 | 
36 |  |  |  | CC(C)(CC(=O)NCCn1[se]c2ccccc2c1=O)C(F)(F)F | 0.073 | >= 128 ug ml-1 | 8 | 0.188 | 
37 |  |  |  | O=c1c2ccccc2[se]n1Cc1cccc(N2CCCCC2)c1 | 0.043 | >= 128 ug ml-1 | 16 | 0.375 | 
38 |  |  |  | COP(=O)(NCCn1[se]c2ccccc2c1=O)OC | 0.084 | >= 128 ug ml-1 | 8 | 0.188 | 
39 |  |  |  | O=C1N[Se]c2ccccc2C(=O)N1 | 0.107 | 64 µg/mL (≈ 265 µM) | 8 | 0.25 | 
40 |  |  |  | CC(C)(C)CC(=O)NCCn1[se]c2ccccc2c1=O | 0.084 | >= 128 ug ml-1 | 8 | 0.188 | 
41 |  |  |  | O=c1c2ccccc2[se]n1CCCn1ccnc1 | 0.054 | >= 128 ug ml-1 | 16 | 0.375 | 
42 |  |  |  | O=C(NCCn1[se]c2ccccc2c1=O)c1ccccc1 | 0.047 | >= 128 ug ml-1 | 16 | 0.375 | 
43 |  |  |  | C[C@@H](O)[C@H]1C(=O)N2C(C(=O)O)=C(S[C@@H]3CN[C@H](C(=O)N(C)C)C3)[C@H](C)[C@H]12 [MEROPENEM] |  | 64 µg/mL (≈ 167 µM) |  |  | 
44 |  |  |  | C[C@H](C(=O)N[C@H](C)C(=O)O)n1[se]c2ccccc2c1=O | 0.049 | >= 128 ug ml-1 | 16 | 0.375 | 
45 |  |  |  | O=c1c2ccccc2[se]n1Cc1cccc(-c2ccccc2)c1 | 0.043 | >= 128 ug ml-1 | 16 | 0.375 | 
46 |  |  |  | CCN1CCC[C@H]1Cn1[se]c2ccccc2c1=O | 0.039 | 64 µg/mL (≈ 207 µM) | 16 | 0.5 | 
47 |  |  |  | CN(C)CCn1[se]c2ccccc2c1=O | 0.065 | >= 128 ug ml-1 | 16 | 0.375 | 
48 |  |  |  | CC(C)(OC(=O)NCCCn1[se]c2ccccc2c1=O)C(F)(F)F | 0.07 | >= 128 ug ml-1 | 8 | 0.188 | 
49 |  |  |  | O=C(NCCn1[se]c2ccccc2c1=O)c1ccc(F)cc1F | 0.013 | >= 128 ug ml-1 | 32 | 0.75 | 
50 |  |  | 0.004 | NCCNCc1ccc(C(=O)N[C@H]2Cc3cccc(C(=O)O)c3O[B-]2(O)O)cc1 |  |  |  |  | 
